From ChEMBL document CHEMBL4393725, “Design and synthesis of novel xanthone-triazole derivatives as potential antidiabetic agents: α-Glucosidase inhibition and glucose uptake promotion” (Eur J Med Chem, 2019)
The source made the active and inactive calls. The rule behind the calls is not given here.

What was measured:
Alpha glucosidase = Alpha glucosidase (Homo sapiens, UniProt O43451+P10253+P14410+Q2M2H8); experiment: Inhibition of alpha-glucosidase (unknown origin) using PNP glucoside as substrate preincubated for 30 mins followed by substrate addition further incubated for 1 min by spectrophotometry; type: protein assay
Method in brief: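 Yeast α-glucosidase with p-nitrophenyl-α-D-glucopyranoside substrate in 50 mM phosphate buffer, pH 6.8, with 5% v/v DMSO. Inhibitor and enzyme were preincubated for 30 min at 37 °C, then the reaction ran for 1 min at 37 °C, read at 400 nm. IC50 came from five concentrations bracketing a preliminary estimate, each measured three times in parallel; mean ± SD.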

L02 = experiment: Cytotoxicity against human LO2 cells assessed as reduction in cell viability incubated for 44 hrs by MTT assay; type: cell-based; details: L02, 44 h
Method in brief: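 LO2 human hepatocytes in DMEM with 10% FBS, penicillin and streptomycin at 37 °C, 5% CO2. Plated at 5000 cells/well for 24 h, then exposed to a range of concentrations for 44 h. MTT was added for 4 h, formazan dissolved in DMSO, and A490 read. Viability = A treated/A control × 100%. IC50 is the concentration giving 50% viability loss, as mean ± SD.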

HepG2 [1] = experiment: Induction of glucose uptake in human HepG2 cells at 0.625 uM incubated for 24 hrs in low glucose medium relative to control; type: functional
Method in brief: (§1)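 HepG2 cells in high-glucose DMEM with 10% FBS and antibiotics, seeded at 5000 cells/well for 24 h. They were washed with low-glucose DMEM and PBS, then treated for 24 h in low-glucose DMEM with 2% FBS at 0.625, 1.25 or 2.5 μM. Glucose left in the medium was measured with a glucose kit. Rosiglitazone was the positive control.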

HepG2 [2] = experiment: Induction of glucose uptake in human HepG2 cells at 2.5 uM incubated for 24 hrs in low glucose medium relative to control; type: functional; method in brief: as §1
HepG2 [3] = experiment: Induction of glucose uptake in human HepG2 cells incubated for 24 hrs in low glucose medium; type: functional, cell-based; method in brief: as §1
HepG2 (Homo sapiens) = experiment: Cytotoxicity against human HepG2 cells assessed as effect on cell survival at 0.625 to 2.5 uM incubated for 44 hrs by MTT assay; details: HepG2, 44 h
HepG2 [4] = experiment: Induction of glucose uptake in human HepG2 cells at 1.25 uM incubated for 24 hrs in low glucose medium relative to control; type: functional; method in brief: as §1
[5] = test system: Alpha-glucosidase (Saccharomyces cerevisiae); experiment: Noncompetitive inhibition of alpha-glucosidase (Saccharomyces cerevisiae) at 0 to 4 uM using PNP glycoside as substrate preincubated for 30 mins followed by substrate addition further incubated for 1 min by Lineweaver-Burk plot analysis
[6] = test system: Alpha-glucosidase (Saccharomyces cerevisiae); experiment: Noncompetitive inhibition of alpha-glucosidase (Saccharomyces cerevisiae) at 0 to 9 uM using PNP glycoside as substrate preincubated for 30 mins followed by substrate addition further incubated for 1 min by Lineweaver-Burk plot analysis
HepG2 [7] = experiment: Induction of glucose uptake in human HepG2 cells at 0.625 to 2.5 uM incubated for 24 hrs in low glucose medium; type: functional, cell-based; method in brief: as §1
[8] = test system: Alpha-glucosidase (Saccharomyces cerevisiae); experiment: Noncompetitive inhibition of alpha-glucosidase (Saccharomyces cerevisiae) at 0 to 6 uM using PNP glycoside as substrate preincubated for 30 mins followed by substrate addition further incubated for 1 min by Lineweaver-Burk plot analysis
[9] = test system: Alpha-glucosidase (Saccharomyces cerevisiae); experiment: Noncompetitive inhibition of alpha-glucosidase (Saccharomyces cerevisiae) at 0 to 3.5 uM using PNP glycoside as substrate preincubated for 30 mins followed by substrate addition further incubated for 1 min by Lineweaver-Burk plot analysis
[10] = test system: Alpha-glucosidase (Saccharomyces cerevisiae); experiment: Noncompetitive inhibition of alpha-glucosidase (Saccharomyces cerevisiae) at 0 to 10 uM using PNP glycoside as substrate preincubated for 30 mins followed by substrate addition further incubated for 1 min by Lineweaver-Burk plot analysis
HepG2 [11] = experiment: Induction of glucose uptake in human HepG2 cells at 0.625 to 2.5 uM incubated for 24 hrs in low glucose medium relative to control; type: functional; method in brief: as §1

Molecule	IC50 (Alpha glucosidase)	IC50 (L02)	Activity (HepG2 (Homo sapiens))	Activity (HepG2 [7])	further results
COc1ccc2oc3cc(OCc4cn(CC(=O)Nc5ccc(OC)c(OC)c5)nn4)cc(O)c3c(=O)c2c1	> 100 µM	> 100 µM	–	–	–
COc1ccc(NC(=O)Cn2cc(COc3cc(OC(C)=O)c4c(=O)c5ccc(Br)cc5oc4c3)nn2)c(OC)c1	12.78 µM	> 100 µM	Non-Toxic	–	Activity (HepG2 [1]): 61%; Activity (HepG2 [2]): 163%; Activity (HepG2 [3]): Dose-dependent effect; Activity (HepG2 [4]): 90%
COc1ccc(NC(=O)Cn2cc(COc3cc(O)c4c(=O)c5cc(Br)ccc5oc4c3)nn2)cc1OC	29.84 µM	> 100 µM	–	–	–
COc1ccc2c(=O)c3c(O)cc(OCc4cn(CC(=O)Nc5ccc(OC)c(OC)c5)nn4)cc3oc2c1	15.9 µM	> 100 µM	–	–	–
COc1ccc(NC(=O)Cn2cc(COc3cc(O)c4c(=O)c5ccc(OC)cc5oc4c3)nn2)c(OC)c1	2.06 µM	89.1 µM	Non-Toxic	–	inhibition [5]: Active; Activity (HepG2 [3]): Dose-dependent effect
COc1ccc(NC(=O)Cn2cc(COc3cc(OC(C)=O)c4c(=O)c5ccc(Br)cc5oc4c3)nn2)cc1OC	26.11 µM	25.9 µM	–	–	–
COc1ccc(NC(=O)Cn2cc(COc3cc(O)c4c(=O)c5ccc(Br)cc5oc4c3)nn2)c(OC)c1	2.78 µM	> 100 µM	Non-Toxic	Active	inhibition [9]: Active
COc1ccc2c(=O)c3c(OC(C)=O)cc(OCc4cn(CC(=O)Nc5ccc(OC)c(OC)c5)nn4)cc3oc2c1	98.63 µM	> 100 µM	–	–	–
COc1ccc(NC(=O)Cn2cc(COc3cc(OC(C)=O)c4c(=O)c5cc(Br)ccc5oc4c3)nn2)cc1OC	32.33 µM	> 100 µM	–	–	–
O=c1c2ccccc2oc2cc(O)cc(O)c12	–	–	Non-Toxic	inactive	–
COc1ccc2oc3cc(OCc4cn(CC(=O)Nc5ccc(OC)c(OC)c5)nn4)cc(OC(C)=O)c3c(=O)c2c1	> 100 µM	24.9 µM	–	–	–
COc1ccc(NC(=O)Cn2cc(COc3cc(O)c4c(=O)c5cc(OC)ccc5oc4c3)nn2)c(OC)c1	8.31 µM	65.4 µM	Non-Toxic	inactive	–
COc1ccc(NC(=O)Cn2cc(COc3cc(OC(C)=O)c4c(=O)c5ccc(OC)cc5oc4c3)nn2)c(OC)c1	33.16 µM	> 100 µM	–	–	–
COc1ccc(NC(=O)Cn2cc(COc3cc(O)c4c(=O)c5ccc(Br)cc5oc4c3)nn2)cc1OC	11.82 µM	> 100 µM	–	–	–
CN(CCOc1ccc(CC2SC(=O)NC2=O)cc1)c1ccccn1 (stereo unspecified) [ROSIGLITAZONE]	–	–	–	–	Activity (HepG2 [11]): 50%
COc1ccc(NC(=O)Cn2cc(COc3cc(OC(C)=O)c4c(=O)c5cc(OC)ccc5oc4c3)nn2)c(OC)c1	42.6 µM	> 100 µM	–	–	–
COc1ccc(NC(=O)Cn2cc(COc3cc(OC(C)=O)c4c(=O)c5cc(Br)ccc5oc4c3)nn2)c(OC)c1	12.13 µM	80.7 µM	Non-Toxic	inactive	–
2-(4-(((7-bromo-1-hydroxy-9-oxo-9H-xanthen-3-yl)oxy)methyl)-1H-1,2,3-triazol-1-yl)-N-(2,4-dihydroxyphenyl)acetamide	–	–	–	Active	–

Continued, in another order:

IC50 (Alpha glucosidase)	Molecule	IC50 (L02)	Activity (HepG2 (Homo sapiens))	Activity (HepG2 [7])	further results
15.62 µM	O=C(Cn1cc(COc2cc(O)c3c(=O)c4cc(O)ccc4oc3c2)nn1)Nc1ccc(O)cc1O	> 100 µM	–	–	–
17.61 µM	O=C(Cn1cc(COc2cc(O)c3c(=O)c4ccc(O)cc4oc3c2)nn1)Nc1ccc(O)cc1O	> 100 µM	–	–	–
5.23 µM	O=C(Cn1cc(COc2cc(O)c3c(=O)c4ccc(Br)cc4oc3c2)nn1)Nc1ccc(O)c(O)c1	> 100 µM	Non-Toxic	–	Activity (HepG2 [3]): Dose-dependent effect; inhibition [6]: Active
3.07 µM	COc1ccc(NC(=O)Cn2cc(COc3cc(O)c4c(=O)c5cc(Br)ccc5oc4c3)nn2)c(OC)c1	> 100 µM	Non-Toxic	inactive	inhibition [8]: Active
5.87 µM	O=C(Cn1cc(COc2cc(O)c3c(=O)c4ccc(Br)cc4oc3c2)nn1)Nc1ccc(O)cc1O	74 µM	Non-Toxic	inactive	inhibition [10]: Active
7.06 µM	O=C(Cn1cc(COc2cc(O)c3c(=O)c4cc(O)ccc4oc3c2)nn1)Nc1ccc(O)c(O)c1	> 100 µM	Non-Toxic	inactive	–
6.13 µM	O=C(Cn1cc(COc2cc(O)c3c(=O)c4ccc(O)cc4oc3c2)nn1)Nc1ccc(O)c(O)c1	> 100 µM	Non-Toxic	–	Activity (HepG2 [3]): Dose-dependent effect
3.17 µM	O=C(Cn1cc(COc2cc(O)c3c(=O)c4cc(Br)ccc4oc3c2)nn1)Nc1ccc(O)c(O)c1	> 100 µM	Non-Toxic	Active	inhibition [8]: Active
